This passage reports T and IC50 results from ChEMBL document CHEMBL1141508, “Lysinyl macrocyclic hexaoxazoles: synthesis and selective G-quadruplex stabilizing properties” (Bioorg Med Chem Lett, 2008).

The species named for one assay is Homo sapiens. The assay is described as follows: Binding affinity to human d(T2AG3)4 DNA assessed as transition temperature. The procedure, abridged:
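UV melting of d[T2G3(T2AG3)3A] (5 μM strand) with macrocycle at 20 μM in 10 mM potassium phosphate pH 7.5, KCl added to 150 mM total K+. Absorbance read at 295 nm, 1 cm quartz cuvette; temperature raised in 0.5 °C steps with 1.5 min equilibration, absorbance averaged over 5 s at each step.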

For the next assay, the system named is Salmonidae. The assay is described as follows: Binding affinity to salmon testes DNA assessed as transition temperature. The procedure, abridged:
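Salmon testes DNA (15 μM base pair) melted with ligand at 15 μM in 10 mM EPPS pH 7.5, KCl added to 50 mM total K+. Absorbance followed at 260 nm in a 1 cm quartz cuvette; heating in 0.5 °C increments, 1.5 min equilibration per setting, readings averaged over 5 s.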

Assay [1] is described as follows: Cytotoxicity against human RPMI8402 cells. It is filed as functional, cell-based. The conditions noted are these: RPMI 8402.

For the molecule `CC(=O)NCCCC[C@@H]1NC(=O)c2coc(n2)-c2coc(n2)-c2coc(n2)[C@H](C(C)C)NC(=O)c2coc(n2)-c2coc(n2)-c2coc1n2`, the values for the T in the assay listed under Homo sapiens and with Salmonidae were 79 °C and 76.5 °C, respectively.

By IC50 is commonly meant the point on the concentration scale where inhibition reaches its midpoint. For the molecule `CC(C)[C@@H]1NC(=O)c2coc(n2)-c2coc(n2)-c2coc(n2)[C@H](C(C)C)NC(=O)c2coc(n2)-c2coc(n2)-c2coc1n2` [HEXAOXAZOLE DIVALINE], the results for the T in the assay filed under Homo sapiens and with Salmonidae were 77 °C and 76.5 °C, respectively. Besides, the IC50 in assay [1] was found to be 400 nM.

With `NCCCC[C@@H]1NC(=O)c2coc(n2)-c2coc(n2)-c2coc(n2)[C@H](CCCCN)NC(=O)c2coc(n2)-c2coc(n2)-c2coc1n2`, the T was 102 °C in the assay filed under Homo sapiens and 79 °C in the assay with Salmonidae.

With `CC(C)[C@@H]1NC(=O)c2coc(n2)-c2coc(n2)-c2coc(n2)[C@H](CCCCN)NC(=O)c2coc(n2)-c2coc(n2)-c2coc1n2`, the results for the T in the assay filed under Homo sapiens and with Salmonidae were 90 °C and 76.5 °C, respectively.

For the molecule `CC(C)[C@@H]1NC(=O)c2coc(n2)-c2coc(n2)-c2coc(n2)[C@H](CCCCN(C)C)NC(=O)c2coc(n2)-c2coc(n2)-c2coc1n2`, the figures for the T in the assay listed under Homo sapiens and in the assay on Salmonidae were 81 °C and 76 °C, respectively.
